The nature of series [1]: Tmax in ICR mouse at 30 mg/kg, po measured up to 24 hrs by LC-MS/MS analysis. In kind it is ADME, organism-based. The settings on record: in vivo. The essentials:
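Male ICR mice (25.1–28.8 g, n=9), fasted overnight (12 h), single oral gavage 30 mg/kg as 3 mg/mL in 0.5% CMC-Na with 0.2% Tween 80. Venous blood drawn into EDTA-K2 at 0, 0.25, 0.5, 1, 2, 4, 8, 24 h. Plasma protein-precipitated with ACN and run on LC-MS/MS (C18, formic acid/ACN). Noncompartmental parameters taken from composite mean concentration-time data.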

The test system of the next series is MIA PaCa-2. Briefly: Antiproliferative activity against human MIA PaCa-2 cells assessed as inhibition of cell growth incubated for 72 hrs by Celltiter-Glo luminescent assay. In kind it is functional, cell-based. The settings on record: MIA PaCa-2, 72 h. The gist of the method:
(§1)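 Cells seeded in growth medium and held overnight at 37 °C; medium-only wells served as background. DMSO stocks were diluted in medium to 3× final and added; cells incubated 72 h at 37 °C, 5% CO2. Viability read by CellTiter-Glo luminescence after 60 min at room temperature. IC50 from curve fit, mean of duplicate.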
On the technique in general: ATP-based viability assays read luminescence as a measure of living cells.

The test system of the next series is BXPC-3. Briefly: Antiproliferative activity against human BxPC3 cells assessed as inhibition of cell growth incubated for 72 hrs by Celltiter-Glo luminescent assay. In kind it is functional, cell-based. The settings on record: BXPC-3, 72 h. The gist of the method: as §1
For another series, the target named is CDK3/Cyclin E (Homo sapiens, UniProt Q00526). Briefly: Inhibition of CDK3/Cyclin E (unknown origin) preincubated for 20 mins followed by ATP addition and measured after 120 mins in presence of [33P-gamma] ATP by hotspot kinase assay. In kind it is protein-complex assay. The gist of the method:
(§2)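 Radiometric filter-binding assay: kinase and substrate in 20 mM Hepes pH 7.5, 10 mM MgCl2, 1 mM EGTA, 0.02% Brij35, 0.02 mg/mL BSA, 0.1 mM Na3VO4, 2 mM DTT, 1% DMSO. Compound (top 1/10/27 μM, 3-fold serial dilutions) preincubated 20 min at 25 °C. ATP plus [γ-33P]ATP added to 10 μM final, reacted 120 min at 25 °C. IC50 from curve fit, duplicate mean.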

Series [2] in a line: Metabolic stability in dog liver microsomes assessed as intrinsic clearance at 1 uM incubated up to 60 mins in presence of NADPH by LC-MS/MS analysis. In kind it is ADME, Canis lupus familiaris, Microsome. The settings on record: read-out: CLH. The gist of the method:
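Liver microsomes (0.5 mg/mL) incubated at 37 °C with compound at 1.0 μM final, 3 mM MgCl2 and 1 mM NADPH in 100 mM PBS pH 7.4. Samples taken at 0, 5, 15, 30, 60 min; remaining parent measured by LC-MS/MS. k = −slope, T1/2 = 0.693/k, CLint = k/microsomal protein concentration. Midazolam served as control.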
(Microsomes from liver hold many membrane-bound enzymes, among them those of drug oxidation.)

The target in series [3] is Cyclin-dependent kinase 5/CDK5 activator 1 (Homo sapiens, UniProt Q00535). Briefly: Inhibition of CDK5/p25 (unknown origin) preincubated for 20 mins followed by ATP addition and measured after 120 mins in presence of [33P-gamma] ATP by hotspot kinase assay. In kind it is protein-complex assay. The gist of the method: as §2

Each structure is given as a SMILES string.

CDK3/Cyclin E, sequence (P24864 whole entry): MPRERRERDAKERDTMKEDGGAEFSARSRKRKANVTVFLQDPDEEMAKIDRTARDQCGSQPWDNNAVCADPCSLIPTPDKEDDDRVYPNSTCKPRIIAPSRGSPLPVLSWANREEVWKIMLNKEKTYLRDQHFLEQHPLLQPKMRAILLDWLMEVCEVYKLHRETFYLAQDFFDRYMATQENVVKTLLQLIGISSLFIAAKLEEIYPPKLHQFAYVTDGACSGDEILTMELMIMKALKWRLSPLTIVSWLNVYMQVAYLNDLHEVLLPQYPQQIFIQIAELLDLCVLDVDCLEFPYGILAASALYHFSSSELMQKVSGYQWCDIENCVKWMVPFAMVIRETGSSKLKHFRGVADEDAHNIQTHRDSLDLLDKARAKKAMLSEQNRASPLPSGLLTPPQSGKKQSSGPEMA
CDK3/Cyclin E, sequence (Q00526 whole entry): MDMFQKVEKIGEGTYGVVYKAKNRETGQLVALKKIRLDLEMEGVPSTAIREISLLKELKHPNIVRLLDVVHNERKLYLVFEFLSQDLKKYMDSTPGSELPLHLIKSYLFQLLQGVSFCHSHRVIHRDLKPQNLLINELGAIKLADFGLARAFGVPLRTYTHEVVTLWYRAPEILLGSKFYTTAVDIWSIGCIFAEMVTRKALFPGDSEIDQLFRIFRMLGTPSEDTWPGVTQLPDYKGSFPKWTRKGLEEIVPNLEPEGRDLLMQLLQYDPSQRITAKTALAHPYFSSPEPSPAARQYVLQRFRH
Cyclin-dependent kinase 5/CDK5 activator 1, sequence (Q00535 whole entry): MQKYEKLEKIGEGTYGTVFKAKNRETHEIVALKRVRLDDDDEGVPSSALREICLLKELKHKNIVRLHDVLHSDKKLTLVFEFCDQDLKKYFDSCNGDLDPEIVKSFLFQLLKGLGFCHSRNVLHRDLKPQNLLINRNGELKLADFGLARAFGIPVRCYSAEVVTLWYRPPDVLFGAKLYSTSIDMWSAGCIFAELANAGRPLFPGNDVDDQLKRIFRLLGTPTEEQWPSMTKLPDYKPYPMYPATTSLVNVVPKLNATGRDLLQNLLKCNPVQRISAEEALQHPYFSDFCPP
Cyclin-dependent kinase 5/CDK5 activator 1, sequence (Q15078 whole entry, further chain): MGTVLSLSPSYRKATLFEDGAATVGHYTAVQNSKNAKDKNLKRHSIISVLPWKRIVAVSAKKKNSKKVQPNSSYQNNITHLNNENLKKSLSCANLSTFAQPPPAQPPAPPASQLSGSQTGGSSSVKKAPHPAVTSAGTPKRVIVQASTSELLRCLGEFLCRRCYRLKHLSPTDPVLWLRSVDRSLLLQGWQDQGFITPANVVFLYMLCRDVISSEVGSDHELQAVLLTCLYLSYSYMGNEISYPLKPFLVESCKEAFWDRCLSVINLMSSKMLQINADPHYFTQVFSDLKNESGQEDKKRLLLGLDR

Regarding `COc1cc(F)ccc1-c1nc(Nc2ccc3c(N4CCOCC4)c(C(C)=O)c(=O)oc3c2)ncc1F`, the Tmax in series [1] came out at 15 min. Moreover, the IC50 in the series with MIA PaCa-2 amounted to 460 nM; in the series on BXPC-3, 80 nM; at CDK3/Cyclin E, 1510 nM; in series [3] it was 1260 nM. The microsomal CLint at 1 µM in series [2] stood at 98.7 µL/min/mg.

As a reminder, the Tmax is the time at which the peak concentration occurs. One may read the IC50 as the concentration that gives 50% inhibition.

The values above are taken from ChEMBL document CHEMBL4765336, “Discovery of coumarin derivatives as potent and selective cyclin-dependent kinase 9 (CDK9) inhibitors with high antitumour activity” (Eur J Med Chem, 2020).
